According to ChEMBL document CHEMBL4052661, “Structure Based Design of N-(3-((1H-Pyrazolo[3,4-b]pyridin-5-yl)ethynyl)benzenesulfonamides as Selective Leucine-Zipper and Sterile-α Motif Kinase (ZAK) Inhibitors” (J Med Chem, 2017):

Columns and labels:
[1] = target: T1, Mitogen-activated protein kinase kinase kinase 20 (Homo sapiens, UniProt Q9NYL2); test: Inhibition of N-terminal GST-tagged recombinant human full-length ZAK expressed in baculovirus infected Sf9 insect cells using MBP as substrate after 30 mins by ADP-Glo assay
Procedure, shortened: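 ZAK activity by ADP-Glo luminescence with MBP as substrate, ATP and serially diluted compound. Reaction started by adding ATP and run 30 min at room temperature. ADP-Glo reagent was added to stop it (40 min), then detection reagent for 30 min before reading luminescence. Curves fitted; each experiment repeated at least 3 times.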

[2] = target: Serine/threonine-protein kinase B-raf (Homo sapiens, UniProt P15056, V600E); test: Inhibition of recombinant human B-RAF V600E mutant using Ser/Thr3 as substrate after 1 hr by FRET-based Z'-Lyte assay
[3] = target: Serine/threonine-protein kinase B-raf (Homo sapiens, UniProt P15056); test: Inhibition of wild type GST-tagged recombinant human full-length B-RAF expressed in baculovirus expression system using Ser/Thr3 as substrate after 1 hr by FRET-based Z'-Lyte assay
Procedure, shortened: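 Z'-Lyte FRET assay with Ser/Thr3 peptide in kinase buffer; the final reaction held 0.002 ng B-Raf for wild type. Incubated 1 h at room temperature, then 1 h development to cleave nonphosphorylated peptide, then stop reagent. Means of 3 independent experiments.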

[4] = target: T1, Mitogen-activated protein kinase kinase kinase 20

Serine/threonine-protein kinase B-raf (Homo sapiens, UniProt P15056), sequence (P15056 whole entry): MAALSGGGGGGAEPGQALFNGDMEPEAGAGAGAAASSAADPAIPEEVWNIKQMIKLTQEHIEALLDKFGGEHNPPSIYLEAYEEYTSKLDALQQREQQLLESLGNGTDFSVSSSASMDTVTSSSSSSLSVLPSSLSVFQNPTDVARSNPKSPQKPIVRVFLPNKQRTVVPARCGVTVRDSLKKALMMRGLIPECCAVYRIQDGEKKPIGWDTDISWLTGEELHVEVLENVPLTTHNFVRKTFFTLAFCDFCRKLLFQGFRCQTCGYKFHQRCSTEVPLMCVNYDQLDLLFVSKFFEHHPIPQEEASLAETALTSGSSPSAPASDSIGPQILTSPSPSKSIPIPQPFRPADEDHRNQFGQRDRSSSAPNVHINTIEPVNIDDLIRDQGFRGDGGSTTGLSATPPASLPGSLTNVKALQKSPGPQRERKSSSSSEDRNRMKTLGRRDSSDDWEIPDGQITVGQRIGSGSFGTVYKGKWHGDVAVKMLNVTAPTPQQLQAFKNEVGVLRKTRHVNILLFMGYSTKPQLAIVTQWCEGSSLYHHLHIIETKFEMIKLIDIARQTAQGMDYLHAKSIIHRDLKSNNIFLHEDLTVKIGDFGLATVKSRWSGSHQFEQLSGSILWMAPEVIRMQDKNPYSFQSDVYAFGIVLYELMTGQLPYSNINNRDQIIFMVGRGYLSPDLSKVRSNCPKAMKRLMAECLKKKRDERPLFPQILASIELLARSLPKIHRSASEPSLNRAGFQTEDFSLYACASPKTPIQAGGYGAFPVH
T1 sequence (Q9NYL2 whole entry): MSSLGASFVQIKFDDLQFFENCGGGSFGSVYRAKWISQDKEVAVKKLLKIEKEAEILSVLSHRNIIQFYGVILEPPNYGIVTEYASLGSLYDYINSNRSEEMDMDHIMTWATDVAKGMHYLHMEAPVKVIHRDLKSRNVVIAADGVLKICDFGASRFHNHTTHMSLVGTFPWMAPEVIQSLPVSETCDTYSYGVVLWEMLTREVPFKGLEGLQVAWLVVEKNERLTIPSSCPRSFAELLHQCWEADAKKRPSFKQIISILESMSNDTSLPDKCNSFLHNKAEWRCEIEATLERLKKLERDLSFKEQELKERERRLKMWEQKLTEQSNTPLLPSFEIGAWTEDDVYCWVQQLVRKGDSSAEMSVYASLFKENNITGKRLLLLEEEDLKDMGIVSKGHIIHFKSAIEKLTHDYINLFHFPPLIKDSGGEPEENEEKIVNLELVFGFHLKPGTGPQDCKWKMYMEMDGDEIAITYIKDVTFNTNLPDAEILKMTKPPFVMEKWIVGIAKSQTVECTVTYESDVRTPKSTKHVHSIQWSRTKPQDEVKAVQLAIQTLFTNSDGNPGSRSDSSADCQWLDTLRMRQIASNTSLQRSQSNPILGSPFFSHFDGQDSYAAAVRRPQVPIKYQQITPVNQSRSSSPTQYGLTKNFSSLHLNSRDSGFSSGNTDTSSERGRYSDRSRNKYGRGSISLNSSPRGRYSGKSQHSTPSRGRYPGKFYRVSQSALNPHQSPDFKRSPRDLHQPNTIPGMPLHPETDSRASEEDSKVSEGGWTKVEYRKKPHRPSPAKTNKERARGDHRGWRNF
Serine/threonine-protein kinase B-raf (Homo sapiens, UniProt P15056, V600E), sequence (P15056 2-766 V600E limits assumed): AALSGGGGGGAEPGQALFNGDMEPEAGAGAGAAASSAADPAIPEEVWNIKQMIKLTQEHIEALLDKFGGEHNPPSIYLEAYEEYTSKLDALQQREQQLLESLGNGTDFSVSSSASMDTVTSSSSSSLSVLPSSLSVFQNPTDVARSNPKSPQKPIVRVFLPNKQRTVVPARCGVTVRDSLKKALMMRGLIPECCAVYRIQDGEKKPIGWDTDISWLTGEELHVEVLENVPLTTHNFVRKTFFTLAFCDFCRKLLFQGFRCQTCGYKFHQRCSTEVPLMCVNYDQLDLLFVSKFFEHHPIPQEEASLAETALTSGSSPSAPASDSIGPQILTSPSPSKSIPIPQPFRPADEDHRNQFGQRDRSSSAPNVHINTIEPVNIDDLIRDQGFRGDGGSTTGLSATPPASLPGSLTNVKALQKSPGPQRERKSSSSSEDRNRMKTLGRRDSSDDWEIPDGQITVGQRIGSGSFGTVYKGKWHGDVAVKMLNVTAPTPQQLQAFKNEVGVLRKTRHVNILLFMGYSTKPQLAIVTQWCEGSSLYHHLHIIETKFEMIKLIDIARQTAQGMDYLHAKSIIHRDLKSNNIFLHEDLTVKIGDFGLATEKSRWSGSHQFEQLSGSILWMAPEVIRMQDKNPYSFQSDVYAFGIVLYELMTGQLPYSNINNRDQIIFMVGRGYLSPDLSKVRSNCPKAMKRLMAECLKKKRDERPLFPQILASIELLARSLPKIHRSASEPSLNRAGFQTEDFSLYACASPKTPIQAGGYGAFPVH

IC50 [1] [µM] | IC50 [2] [µM] | IC50 [3] [µM] | IC50 [4] [µM] | SMILES
0.0096 | > 10 | > 2 |  | COc1n[nH]c2ncc(C#Cc3c(F)ccc(NS(=O)(=O)c4cccc(Cl)c4Cl)c3F)cc12
0.005 | > 1 | > 1 |  | COc1n[nH]c2ncc(C#Cc3c(F)ccc(NS(=O)(=O)c4cccc(Br)c4)c3F)cc12
0.0226 | > 10 | > 10 |  | O=S(=O)(Nc1ccc(F)c(C#Cc2cnc3[nH]ccc3c2)c1F)c1cccc(Cl)c1
0.0075 | > 7 | > 1 |  | COc1cccc(S(=O)(=O)Nc2ccc(F)c(C#Cc3cnc4[nH]nc(OC)c4c3)c2F)c1
0.0192 | 0.169 | > 10 |  | COc1n[nH]c2ncc(C#Cc3c(F)ccc(NS(=O)(=O)c4ccccc4)c3F)cc12
0.0427 | > 2 | > 10 |  | CC(C)Oc1n[nH]c2ncc(C#Cc3c(F)ccc(NS(=O)(=O)c4cccc(Cl)c4)c3F)cc12
0.0314 |  |  | 0.023 | CCCS(=O)(=O)Nc1ccc(F)c(C(=O)c2c[nH]c3ncc(-c4ccc(Cl)cc4)cc23)c1F [VEMURAFENIB]
0.0121 | > 10 | > 10 |  | COc1n[nH]c2ncc(C#Cc3c(F)ccc(NS(=O)(=O)c4cccc(C)c4)c3F)cc12
